Source: paper PMC5383082 (International Journal of Nanomedicine, 2017)

How the values were obtained:
HeLa cells [1] = assay: MTT cytotoxicity assay; type: cell-based
Method in brief: (§1)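 Cells kept in folate-free medium were seeded at 5×10^3 per well and grown 24 h. They were then exposed for 2 h at 37°C to serial dilutions of 1.56–25.00 μg/mL DOX equivalent, followed by 72 h in drug-free DMEM. MTT (5 mg/mL stock) was added for 4 h, formazan was dissolved in DMSO and absorbance read at 490 nm. Five parallel experiments; mean ± SD.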

HeLa cells [2] = assay: Cellular uptake; type: cell-based
Method in brief: (§2)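 Cells were grown 48 h in folate-free RPMI 1640, then given conjugates at 5 μg/mL DOX for 1 h at 37°C. For blocking, 1 mM free folate was added before the conjugates. For microscopy, monolayers were rinsed 3× with PBS, fixed in 4% paraformaldehyde for 15 min and imaged by fluorescence at equal exposure. For flow cytometry, 3×10^5 trypsinized cells per tube received the same treatment and were rinsed before reading.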

[3] = Tissue distribution of DOX after intravenous injection; type: in vivo; details: mice, i.v. 5 mg/kg, compared with free DOX
Method in brief: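 Male Kunming mice (~25 g, 6–8 weeks) received 5 mg/kg DOX equivalent intravenously. Heart, liver, spleen and kidney were collected at 30 min and 3 h. Tissue was homogenized in ethanol/HCl/water and centrifuged at 12,000 rpm for 15 min. DOX in the supernatant was measured by fluorescence spectrophotometry. n=4; mean ± SD.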

KB cells [4] = assay: Cellular uptake; type: cell-based
Method in brief: as §2

KB cells [5] = assay: Apoptosis assay; type: cell-based; details: 3 μg/mL DOX
Method in brief: (§3)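 HeLa or KB cells were seeded at 4×10^5 per well, cultured 24 h, then exposed to conjugates at 3 μg/mL DOX for 24 h at 37°C. For receptor blocking, 1 mM free folate was added before the drug. Trypsinized and floating cells were pooled and stained with annexin V-FITC/PI. 20,000 cells per sample were analysed by flow cytometry, with FSC/SSC gating to exclude debris. Q2 was scored as late and Q4 as early apoptosis. Mean ± SD, three independent experiments.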

Subcutaneous KB tumors = assay: KB xenograft tumor mouse model; type: in vivo, BALB/c nude mice; details: KB xenograft nude mice, single i.v. dose 8 mg/kg DOX
Method in brief: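 Female BALB/c nude mice (6–8 weeks, 16–18 g) were inoculated subcutaneously in the front armpit with 2.5×10^6 KB cells. Once tumors were established, mice got a single tail-vein injection of 8 mg/kg DOX equivalent; saline served as control. Tumors were measured every 4 days, with volume = length × width² × 0.52. Body weight was recorded every 4 days and survival was followed. n=6 per group; mean ± SD.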

KB cells [6] = assay: MTT cytotoxicity assay; type: cell-based
Method in brief: as §1

[7] = Pharmacokinetic analysis of plasma DOX after intravenous injection; type: in vivo; details: Kunming mice, i.v. 5 mg/kg DOX, noncompartmental
HeLa cells [8] = assay: Apoptosis assay; type: cell-based; details: 3 μg/mL DOX
Method in brief: as §3

[9] = 2 h drug incubation then 72 h culture, DOX concentration, mean ± SD

folate-polyethylene glycol-immunoglobulin G-doxorubicin [FA-PEG-IgG-DOX]
IC50 as fraction of that of IgG-DOX (HeLa cells [1]): about 1/8 | antitumor activity, times higher than IgG-DOX (HeLa cells [1]): at least 8 times | IC50 (HeLa cells [1]; [9]): 3.22 ± 0.9 µg/mL | fluorescence intensity (microscopy) (HeLa cells [2]; 5 μg/mL DOX, 1 h, 37°C): apparently higher than IgG-DOX | uptake after 1 mM folate pretreatment (microscopy) (HeLa cells [2]; 1 mM folate pretreatment): could be blocked | DOX concentration in the heart [3]: at the same level with that following free DOX injection | fluorescence intensity (microscopy) (KB cells [4]; 5 μg/mL DOX, 1 h, 37°C): apparently higher than IgG-DOX | uptake after 1 mM folate pretreatment (microscopy) (KB cells [4]; 1 mM folate pretreatment): could be blocked | proapoptotic effect after pretreatment with 1 mM folate (KB cells [5]): significantly diminished | body weight change (Subcutaneous KB tumors): minor body weight reduction | survival of treated mice (Subcutaneous KB tumors): prolonged the survival of treated mice compared with DOX | tumor growth from day 12 to day 25 (Subcutaneous KB tumors): maintained a very low growth rate | average tumor size at day 25 after injection (Subcutaneous KB tumors; day 25): 553 mm^3 | IC50 as fraction of that of IgG-DOX (KB cells [6]): about 1/12 | antitumor activity, times higher than IgG-DOX (KB cells [6]): at least 8 times | IC50 (KB cells [6]; [9]): 1.78 ± 0.4 µg/mL | AUC(0–∞) [7]: 992.943 μg/mL⋅h | CLz [7]: 0.19 mL/day/kg | Cmax [7]: 225.275 ng/mL | Vz [7]: 0.070 L/kg | proapoptotic effect after pretreatment with 1 mM folate (HeLa cells [8]): significantly diminished
